From PubChem BioAssay
CHO parental Ca = ATP-evoked calcium signal inhibitors, parental CHO, primary screen, counter-screen for OX1R antagonist project, cell-based, fluorescence, Fluo-8 calcium dye. hit rate 0.63% among 330,000. parental CHO-K1, ATP-induced calcium, Fluo-8 fluorescence. AID 463079, 2010. inhibition, % at 5.6 µM;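 active means inhibition above that plate's mean sample inhibition plus 3 SD, cut at about 26% in these data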;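 further: 0% = ATP-challenged DMSO wells and 100% = DMSO wells without ATP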
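Material: Parental CHO cells | Reagent: ATP | Compound dosing: Single nominal dose of 5.6 µM per compound | Detection: Intracellular calcium via Fluo-8 no-wash fluorescent dye | Read-out: % inhibition of ATP-induced calcium mobilization | Benchmarks: Low control ATP plus DMSO, high control DMSO only | Replicates: Singlicate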
OX1R antag-1 = antagonists of human orexin 1 receptor (OX1R). Orexin/Hypocretin receptor type 1 (Homo sapiens), O43613. OX1R-expressing cells, FRET antagonist read-out. inhibition, % at 6.6 µM. hit rate 1.8% among 330,000; in the data active means inhibition mostly above about 38%, no sharp cut-off; inactive means mostly below about 40%;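 further: 0% = agonist challenge alone and 100% = reference antagonist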
OX1R antag-2 = OX1R (HCRTR1) antagonists, primary screen, fluorescence, CHO/OX1R cells, Fluo-8 calcium, orexin A. Orexin/Hypocretin receptor type 1 (Homo sapiens), O43613. Fluo-8 calcium fluorescence. inhibition, % at 5 µM. hit rate 0.43% among 330,000;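 active means inhibition above its plate's threshold, mean inhibition of all tested compounds on the plate plus 3 SD, cut at about 37% in these data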;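 further: 0% = orexin A challenge wells and 100% = SB-334867-A antagonist wells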
TAAR1 agonist = human TAAR1 agonists, primary screen, Fluo-8 calcium fluorescence, CHO RD-HGA16 cells; activation, % at 3 µM; vehicle wells 0%, saturating PEA agonist 100%; hit rate 0.99% among 360,000; AID 624467, 2012;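 active means activation above the mean activation of all test compounds in the run plus 3 SD, cut at about 38% in these data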
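Assay system: CHO-derived RD-HGA16 cells with stable Gα16 and human TAAR1; timing: 17-24 h seeding, 75 min 37 °C dye, 30 min RT; read-out: % activation from peak over basal fluorescence ratio, DMSO-to-PEA scaled; measured by: kinetic Fluo-8 calcium fluorescence; benchmarks: low control DMSO, high control PEA (EC100); doses: 3 µM single concentration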
TAAR1 antag = human TAAR1 antagonists, primary screen, Fluo-8 calcium fluorescence, CHO RD-HGA16 cells; antagonist; inhibition, % at 3 µM; hit rate 1.5% among 360,000; AID 624466, 2012;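 active means inhibition above a per-plate cutoff, the mean inhibition of test compounds on that plate plus 3 SD, cut at about 49% in these data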;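 further: 0% = DMSO plus EC80 beta-PEA response and 100% = DMSO alone without agonist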
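Test system: hTAAR1-expressing CHO RD-HGA16 cells, Gα16-coupled; Probe or stimulus: EC80 β-phenethylamine stimulus; Compound dosing: single nominal final test compound concentration of 3 µM; Timing: 140 s kinetic read after compound, 140 s after agonist; Signal: Fluo-8 calcium-sensitive fluorescence; Measure: % inhibition of agonist calcium response; Controls: DMSO and EC80 PEA controls.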
GPR7 antagonist = GPR7 receptor antagonists, primary screen, cell-based, fluorescence, single concentration. GPR7-expressing cells, fluorescence antagonist assay. inhibition, % at 4.4 µM. hit rate 1.1% among 290,000. AID 1861, 2009; in the data active means inhibition above about 16%, passing the limit was not always enough;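 further: cells stimulated with the agonist NPW; 0% = agonist with vehicle and 100% = vehicle without agonist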
Target sequence (P48145 whole entry, looked up): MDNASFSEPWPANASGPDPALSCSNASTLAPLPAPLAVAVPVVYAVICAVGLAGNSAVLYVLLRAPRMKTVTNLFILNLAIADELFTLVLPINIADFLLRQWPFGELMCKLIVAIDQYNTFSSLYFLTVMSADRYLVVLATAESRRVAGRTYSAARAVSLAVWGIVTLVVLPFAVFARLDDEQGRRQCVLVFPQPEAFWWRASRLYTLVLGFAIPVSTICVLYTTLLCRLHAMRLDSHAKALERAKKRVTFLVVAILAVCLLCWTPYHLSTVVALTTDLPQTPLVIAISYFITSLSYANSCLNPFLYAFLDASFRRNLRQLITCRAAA
An asterisk follows results filed as active. In the library only some 4.5% were active in any assay of this set; here they are far more common.

COc1ccc(N2CCN(S(=O)(=O)c3cc(-c4cc(C)no4)ccc3C(C)C)CC2)cc1 was read as CHO parental Ca -23, OX1R antag-1 7, OX1R antag-2 -6, TAAR1 agonist 15, TAAR1 antag -49 and GPR7 antagonist 21.
For CCOC(=O)c1nn(-c2ccc(F)cc2)c(-c2ccccc2)c1C(=O)c1ccccc1 the results were CHO parental Ca -18, OX1R antag-1 30, OX1R antag-2 -11, TAAR1 agonist 1, TAAR1 antag 0 and GPR7 antagonist -5.
Screening CCCCCCCCN1C(=O)[C@@H](CC(=O)NCCCN2CCCC2=O)C[C@@]2(C(=O)OC)C1=C[C@H](C(C)(C)C)O[C@@H]2C returned TAAR1 agonist -2 and TAAR1 antag -24.
For Cc1cc(C)c(O)c(-c2cc(C(=O)Nc3ccc(S(=O)(=O)N4CCOCC4)cc3)[nH]n2)c1 the results were CHO parental Ca 34*, OX1R antag-1 24, OX1R antag-2 40, TAAR1 agonist 15, TAAR1 antag 38 and GPR7 antagonist -13.
`CCOc1ccc(CC(=O)Nc2sc(Cc3ccccc3)c(C)c2C(N)=O)cc1OCC` gave CHO parental Ca -5, OX1R antag-1 57*, OX1R antag-2 -4, TAAR1 agonist 0, TAAR1 antag -10 and GPR7 antagonist -17.
`CN(CC(=O)Nc1cccc(F)c1)C(=O)c1ccccc1Sc1ccccc1C#N` gave CHO parental Ca -21, OX1R antag-1 33*, OX1R antag-2 14, TAAR1 agonist 5 and TAAR1 antag 26.
CC(=O)c1c(C)[nH]c(C(=O)OCC(=O)Nc2cccc(S(=O)(=O)N3CCCC3)c2)c1C was read as CHO parental Ca 29, OX1R antag-1 13, OX1R antag-2 39*, TAAR1 agonist 15, TAAR1 antag 50* and GPR7 antagonist 3.
Screening COc1cc(/C=N/NC(=O)c2ccc(CSc3nc4ccccc4[nH]3)cc2)cc(OC)c1OC returned CHO parental Ca -12, OX1R antag-1 6, OX1R antag-2 -17, TAAR1 agonist 14, TAAR1 antag 52* and GPR7 antagonist 3.
`CC(=C1N=C(c2ccccc2)OC1=O)c1cccs1` gave TAAR1 agonist 1 and TAAR1 antag -18.
COc1ccc(Cl)cc1NC(=O)C1CCN(C(=O)C2CC(=O)N(c3ccc(C)cc3)C2)CC1 (stereo unspecified) was read as CHO parental Ca -6, OX1R antag-1 0, OX1R antag-2 -26, TAAR1 agonist -3, TAAR1 antag 5 and GPR7 antagonist 5.
`Cn1cccc([N+](=O)[O-])c1=O` gave TAAR1 agonist 2 and TAAR1 antag -25.
CCCC(=O)Nc1cccc(NC(=O)c2ccc([N+](=O)[O-])cc2Cl)c1 was read as CHO parental Ca -8, OX1R antag-1 62*, OX1R antag-2 -23, TAAR1 agonist 2, TAAR1 antag 2 and GPR7 antagonist -10.
For Cc1[nH]n(-c2ccccc2)c(=O)c1/C=N/N1C(=O)c2cccc3cccc(c23)C1=O the results were CHO parental Ca -5, OX1R antag-1 74*, OX1R antag-2 5, TAAR1 agonist 25, TAAR1 antag 11 and GPR7 antagonist 3.
For CC1CC(C)C(=O)C(C(CC2CC(=O)NC(=O)C2)OC(=O)CC(=O)c2ccccc2)C1 (stereo unspecified) the results were TAAR1 agonist -1 and TAAR1 antag -4.
Screening CC(C)c1cccc(C2=CC(=O)C[C@H](c3ccc(F)cc3)C2)c1 returned CHO parental Ca -27, OX1R antag-1 16, OX1R antag-2 -6, TAAR1 agonist 6 and TAAR1 antag 52*.
For CCN(CC(=O)Nc1c(F)cccc1F)C(=O)CCc1nc2sc3c(c2c(=O)[nH]1)CCCC3 the results were CHO parental Ca -3, OX1R antag-1 67*, OX1R antag-2 -5, TAAR1 agonist 2 and TAAR1 antag -18.
Screening Cn1c(=O)c2c(ncn2CC(=O)Nc2nc(-c3ccccc3Cl)cs2)n(C)c1=O returned CHO parental Ca -6, OX1R antag-1 10, OX1R antag-2 4, TAAR1 agonist 39*, TAAR1 antag 19 and GPR7 antagonist -7.
